pEC50: −log10 of the molar value. The source made the active and inactive calls. The calls are words filed in the database; no cut-off is given here.
How the values were obtained:
[1] = molecular target: Metabotropic glutamate receptor 4 (Homo sapiens, UniProt Q14833); experiment: Positive allosteric modulation of human mGlu4 receptor expressed in CHO cells co-expressing Gqi5 assessed as increase in glutamate-induced calcium mobilization preincubated for 142 secs followed by EC20 glutamate addition and subsequent EC80 glutamate addition after 147 secs by Fluo-4-AM dye based fluorescence assay; type: functional, cell-based
Sequence of Metabotropic glutamate receptor 4 (Q14833 whole entry): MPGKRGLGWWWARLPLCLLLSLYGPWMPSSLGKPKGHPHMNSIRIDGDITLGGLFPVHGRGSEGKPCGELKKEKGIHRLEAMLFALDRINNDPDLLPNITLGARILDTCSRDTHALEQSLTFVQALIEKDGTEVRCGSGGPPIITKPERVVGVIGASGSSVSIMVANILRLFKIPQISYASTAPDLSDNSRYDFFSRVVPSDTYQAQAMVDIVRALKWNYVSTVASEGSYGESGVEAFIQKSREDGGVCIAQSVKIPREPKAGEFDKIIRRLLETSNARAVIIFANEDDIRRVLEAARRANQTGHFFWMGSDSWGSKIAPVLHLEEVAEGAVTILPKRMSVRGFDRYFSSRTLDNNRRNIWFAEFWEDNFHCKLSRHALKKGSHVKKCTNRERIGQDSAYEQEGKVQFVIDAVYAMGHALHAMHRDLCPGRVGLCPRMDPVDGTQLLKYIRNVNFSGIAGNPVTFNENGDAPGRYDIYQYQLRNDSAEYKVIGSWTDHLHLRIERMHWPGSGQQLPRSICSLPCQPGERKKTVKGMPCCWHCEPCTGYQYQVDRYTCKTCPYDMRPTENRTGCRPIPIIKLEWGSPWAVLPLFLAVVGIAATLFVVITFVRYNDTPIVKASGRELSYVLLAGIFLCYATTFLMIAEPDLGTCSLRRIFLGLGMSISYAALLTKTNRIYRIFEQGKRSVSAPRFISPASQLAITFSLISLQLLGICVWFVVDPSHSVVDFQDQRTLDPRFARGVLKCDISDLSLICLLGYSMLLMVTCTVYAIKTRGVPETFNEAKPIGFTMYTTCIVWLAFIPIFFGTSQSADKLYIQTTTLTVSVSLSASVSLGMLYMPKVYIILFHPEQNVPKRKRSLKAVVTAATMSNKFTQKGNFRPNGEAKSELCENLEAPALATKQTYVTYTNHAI
Outline: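 CHO cells expressing human mGlu4 and Gqi5, plated at 30,000 cells/well and grown overnight at 37 °C, 5% CO2. Cells were loaded with 1 μM Fluo-4 AM for 45 min at 37 °C in HBSS/20 mM HEPES/2.5 mM probenecid. Compounds were run as 10-point, 1:3 dilution series. After 142 s, EC20 glutamate was added; 147 s later, EC80 glutamate. Fluorescence was normalized to the maximal glutamate response. EC50 and %Glu Max were fitted by four-parameter logistic, with maximum normalized to PHCCC.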

[2] = Intrinsic clearance in human liver microsomes at 1 uM preincubated for 5 mins followed by NADPH addition measured up to 45 mins by LC-MS/MS analysis; type: ADME, Microsome; settings: read-out: CLH
Outline: (§1)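 Intrinsic and predicted hepatic clearance derived from liver microsome incubations.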

[3] = Intrinsic clearance in rat liver microsomes at 1 uM preincubated for 5 mins followed by NADPH addition measured up to 45 mins by LC-MS/MS analysis; type: ADME, Microsome; settings: read-out: CLH; outline: as §1
[4] = Fraction unbound in rat plasma after 4 hrs by equilibrium dialysis method; type: ADME, cell-free
[5] = molecular target: Metabotropic glutamate receptor 4 (Rattus norvegicus) (UniProt P31423); experiment: Positive allosteric modulation of rat mGlu4 receptor expressed in HEK cells co-expressing GIRK1/2 assessed as increase in glutamate-induced thallium flux preincubated for 140 secs followed by glutamate addition and measured after 2.5 mins by FluoZin-2-AM dye based fluorescence assay relative to control; type: cell-based
Sequence of Metabotropic glutamate receptor 4 (Rattus norvegicus) (P31423 whole entry): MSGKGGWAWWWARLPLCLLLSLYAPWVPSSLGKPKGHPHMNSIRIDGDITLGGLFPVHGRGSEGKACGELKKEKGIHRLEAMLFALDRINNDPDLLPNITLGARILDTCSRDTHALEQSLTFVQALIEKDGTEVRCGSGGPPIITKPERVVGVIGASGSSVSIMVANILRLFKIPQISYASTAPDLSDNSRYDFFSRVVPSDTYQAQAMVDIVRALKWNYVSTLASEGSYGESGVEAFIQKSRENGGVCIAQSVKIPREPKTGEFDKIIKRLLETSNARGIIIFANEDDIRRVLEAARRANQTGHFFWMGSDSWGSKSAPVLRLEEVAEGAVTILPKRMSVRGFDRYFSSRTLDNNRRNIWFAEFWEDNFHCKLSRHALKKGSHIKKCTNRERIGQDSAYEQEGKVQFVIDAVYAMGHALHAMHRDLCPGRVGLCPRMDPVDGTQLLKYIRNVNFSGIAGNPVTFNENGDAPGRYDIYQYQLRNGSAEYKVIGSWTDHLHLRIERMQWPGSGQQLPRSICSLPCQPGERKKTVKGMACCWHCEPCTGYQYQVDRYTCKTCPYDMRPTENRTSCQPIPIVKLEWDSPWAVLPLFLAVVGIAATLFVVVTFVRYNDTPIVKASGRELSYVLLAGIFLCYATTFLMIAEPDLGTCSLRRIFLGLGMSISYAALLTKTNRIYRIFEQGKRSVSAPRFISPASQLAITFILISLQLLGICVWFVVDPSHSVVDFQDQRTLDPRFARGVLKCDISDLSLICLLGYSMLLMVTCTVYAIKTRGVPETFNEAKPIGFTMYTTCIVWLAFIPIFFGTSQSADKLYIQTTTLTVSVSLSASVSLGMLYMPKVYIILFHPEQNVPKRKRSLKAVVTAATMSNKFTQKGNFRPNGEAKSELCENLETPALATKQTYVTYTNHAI
Outline: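 HEK cells co-expressing rat mGlu4 and GIRK1/2 were loaded for 1 h at room temperature with FluoZin-2 AM (330 nM final) in HBSS/20 mM HEPES pH 7.4. Compound was incubated 140 s, then thallium buffer with or without agonist was added. Reading continued for 2.5 min at room temperature. Potency was fitted by four-parameter logistic.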

[6] = MRT in rat administered as iv cassette dose; type: ADME, organism-based; settings: in vivo
Outline: (§2)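 IV cassette in male Sprague-Dawley rats (~300 g, n = 1 per experiment), cannulated in carotid artery and jugular vein and acclimated about one week. Plasma clearance, Vss, t1/2 and MRT were derived.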

[7] = Half life in rat administered as iv cassette dose; type: ADME, organism-based; settings: in vivo; outline: as §2
[8] = Plasma concentration in rat administered as iv cassette dose; type: ADME, organism-based; settings: in vivo
Outline: (§3)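 Cassette dosing in male Sprague-Dawley rats (~300 g, n = 1 per experiment), with carotid artery and jugular vein catheters. Animals acclimated about one week with food and water ad libitum. Plasma (ng/mL) and brain (ng/g) levels were measured and Kp calculated.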

[9] = Drug uptake in rat brain administered as iv cassette dose; type: ADME, organism-based; settings: in vivo; outline: as §3
[10] = Plasma concentration in Sprague-Dawley rat model of haloperidol-induced catalepsy at 10 mg/kg, po; type: ADME, organism-based; settings: in vivo
Outline: (§4)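 Male Sprague-Dawley rats given haloperidol 0.75 mg/kg i.p., then returned to cages for 60 min. Compound 10 mg/kg was dosed orally 30 min before catalepsy testing. Plasma, brain and CSF were then assayed, and free levels reported.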

[11] = Drug uptake in brain of Sprague-Dawley rat model of haloperidol-induced catalepsy at 10 mg/kg, po; type: ADME, organism-based; settings: in vivo, read-out: Drug uptake; outline: as §4
P-gp = experiment: Permeability from apical to basolateral side in MDCK cells harboring P-gp; type: ADME, cell-based, Canis lupus familiaris; settings: dog, MDCK-MDR1; read-out: permeability
[12] = Brain to plasma partition coefficient, Kp of the compound in Sprague-Dawley rat model of haloperidol-induced catalepsy at 10 mg/kg, po; type: ADME, organism-based; settings: brain and plasma; outline: as §4
[13] = molecular target: Metabotropic glutamate receptor 1 (Homo sapiens) (UniProt Q13255); experiment: Allosteric modulation of human mGlu1 receptor assessed as change in glutamate-induced calcium mobilization at 10 uM preincubated for 2.5 mins followed by glutamate addition by Fluo-4-AM dye based fluorescence assay; type: functional
Sequence of Metabotropic glutamate receptor 1 (Homo sapiens) (Q13255 19-1194 limits assumed): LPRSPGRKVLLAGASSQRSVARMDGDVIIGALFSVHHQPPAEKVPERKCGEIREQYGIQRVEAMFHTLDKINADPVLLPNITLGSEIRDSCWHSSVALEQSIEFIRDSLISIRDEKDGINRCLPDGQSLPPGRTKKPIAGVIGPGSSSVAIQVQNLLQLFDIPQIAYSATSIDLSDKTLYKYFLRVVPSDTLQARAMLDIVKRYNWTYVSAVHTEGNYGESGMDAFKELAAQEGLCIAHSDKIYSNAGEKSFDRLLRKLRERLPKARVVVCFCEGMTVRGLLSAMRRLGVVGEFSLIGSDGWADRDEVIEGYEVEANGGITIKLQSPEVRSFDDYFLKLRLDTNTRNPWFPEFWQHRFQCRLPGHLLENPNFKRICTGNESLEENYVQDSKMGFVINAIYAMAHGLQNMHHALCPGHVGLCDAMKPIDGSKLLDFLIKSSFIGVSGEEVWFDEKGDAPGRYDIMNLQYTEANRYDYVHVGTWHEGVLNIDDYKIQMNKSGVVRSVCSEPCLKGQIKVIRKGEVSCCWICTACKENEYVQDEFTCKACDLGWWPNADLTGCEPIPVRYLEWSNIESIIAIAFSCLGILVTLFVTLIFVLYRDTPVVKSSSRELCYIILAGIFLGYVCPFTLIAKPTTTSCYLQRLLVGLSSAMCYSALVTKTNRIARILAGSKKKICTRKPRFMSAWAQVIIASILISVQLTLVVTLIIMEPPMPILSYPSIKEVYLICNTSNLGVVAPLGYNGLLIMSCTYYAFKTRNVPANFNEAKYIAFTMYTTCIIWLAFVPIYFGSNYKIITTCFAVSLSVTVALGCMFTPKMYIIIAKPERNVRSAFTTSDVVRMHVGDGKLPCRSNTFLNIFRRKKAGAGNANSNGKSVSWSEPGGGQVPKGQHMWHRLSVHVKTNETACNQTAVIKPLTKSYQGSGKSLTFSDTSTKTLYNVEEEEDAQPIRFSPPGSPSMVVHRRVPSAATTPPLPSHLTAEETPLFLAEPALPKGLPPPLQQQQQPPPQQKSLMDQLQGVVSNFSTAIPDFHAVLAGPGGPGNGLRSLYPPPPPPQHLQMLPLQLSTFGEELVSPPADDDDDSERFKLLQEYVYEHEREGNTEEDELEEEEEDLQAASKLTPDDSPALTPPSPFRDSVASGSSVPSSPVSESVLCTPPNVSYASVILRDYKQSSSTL
Outline: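 Human mGlu1 and rat mGlu5 tested by calcium mobilization with a double addition. 10 μM compound was added, then 2.5 min later a full glutamate concentration range. A left shift of more than 2-fold was scored as potentiation. A right shift of more than 2-fold, or a depression of the maximum response by at least 75%, was scored as antagonism.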

[14] = molecular target: Metabotropic glutamate receptor 2 (Rattus norvegicus) (UniProt P31421); experiment: Allosteric modulation of rat mGlu2 receptor expressed in HEK cells co-expressing GIRK1/2 assessed as change in glutamate-induced thallium flux preincubated for 2.5 mins followed by glutamate addition by FluoZin-2-AM dye based fluorescence assay; type: cell-based
Sequence of Metabotropic glutamate receptor 2 (Rattus norvegicus) (P31421 19-872 limits assumed): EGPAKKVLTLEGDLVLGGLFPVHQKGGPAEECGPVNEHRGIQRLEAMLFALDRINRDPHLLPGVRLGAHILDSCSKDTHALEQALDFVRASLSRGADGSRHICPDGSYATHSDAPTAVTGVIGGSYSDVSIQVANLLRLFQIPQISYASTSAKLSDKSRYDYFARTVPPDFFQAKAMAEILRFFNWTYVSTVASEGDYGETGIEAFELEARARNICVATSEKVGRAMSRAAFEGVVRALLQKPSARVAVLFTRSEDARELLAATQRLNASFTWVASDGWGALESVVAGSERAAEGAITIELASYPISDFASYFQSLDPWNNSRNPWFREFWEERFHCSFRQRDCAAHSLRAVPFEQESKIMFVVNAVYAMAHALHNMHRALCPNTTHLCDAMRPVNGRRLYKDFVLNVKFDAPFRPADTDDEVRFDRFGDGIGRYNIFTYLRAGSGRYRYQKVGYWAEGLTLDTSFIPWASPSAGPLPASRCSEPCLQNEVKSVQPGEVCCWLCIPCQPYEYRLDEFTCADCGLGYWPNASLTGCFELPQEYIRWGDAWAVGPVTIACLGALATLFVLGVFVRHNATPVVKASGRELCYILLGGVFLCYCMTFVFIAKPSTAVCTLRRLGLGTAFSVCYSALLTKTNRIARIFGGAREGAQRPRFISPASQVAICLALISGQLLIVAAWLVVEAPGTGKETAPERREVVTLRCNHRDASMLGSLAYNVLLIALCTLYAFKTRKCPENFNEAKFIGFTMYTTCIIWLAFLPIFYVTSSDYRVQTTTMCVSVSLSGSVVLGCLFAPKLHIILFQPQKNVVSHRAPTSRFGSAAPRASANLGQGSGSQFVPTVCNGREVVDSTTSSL
Outline: (§5)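 HEK cells expressing GIRK1/2 plus rat mGlu2, mGlu3, mGlu7 or mGlu8, plated at 15,000 cells/well. Thallium flux was read with a double addition: 10 μM compound, then 2.5 min later a full agonist concentration-response. The agonist was glutamate, or L-AP4 for mGlu7. A left shift of more than 2-fold counted as potentiation. A right shift of more than 2-fold, or a ≥75% drop in maximum response, counted as antagonism.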

[15] = molecular target: Metabotropic glutamate receptor 3 (Rattus norvegicus) (UniProt P31422); experiment: Allosteric modulation of rat mGlu3 receptor expressed in HEK cells co-expressing GIRK1/2 assessed as change in glutamate-induced thallium flux preincubated for 2.5 mins followed by glutamate addition by FluoZin-2-AM dye based fluorescence assay; type: cell-based; outline: as §5
[16] = molecular target: Metabotropic glutamate receptor 7 (Rattus norvegicus) (UniProt P35400); experiment: Allosteric modulation of rat mGlu7 receptor expressed in HEK cells co-expressing GIRK1/2 assessed as change in glutamate-induced thallium flux preincubated for 2.5 mins followed by glutamate addition by FluoZin-2-AM dye based fluorescence assay; type: cell-based
Sequence of Metabotropic glutamate receptor 7 (Rattus norvegicus) (P35400 whole entry): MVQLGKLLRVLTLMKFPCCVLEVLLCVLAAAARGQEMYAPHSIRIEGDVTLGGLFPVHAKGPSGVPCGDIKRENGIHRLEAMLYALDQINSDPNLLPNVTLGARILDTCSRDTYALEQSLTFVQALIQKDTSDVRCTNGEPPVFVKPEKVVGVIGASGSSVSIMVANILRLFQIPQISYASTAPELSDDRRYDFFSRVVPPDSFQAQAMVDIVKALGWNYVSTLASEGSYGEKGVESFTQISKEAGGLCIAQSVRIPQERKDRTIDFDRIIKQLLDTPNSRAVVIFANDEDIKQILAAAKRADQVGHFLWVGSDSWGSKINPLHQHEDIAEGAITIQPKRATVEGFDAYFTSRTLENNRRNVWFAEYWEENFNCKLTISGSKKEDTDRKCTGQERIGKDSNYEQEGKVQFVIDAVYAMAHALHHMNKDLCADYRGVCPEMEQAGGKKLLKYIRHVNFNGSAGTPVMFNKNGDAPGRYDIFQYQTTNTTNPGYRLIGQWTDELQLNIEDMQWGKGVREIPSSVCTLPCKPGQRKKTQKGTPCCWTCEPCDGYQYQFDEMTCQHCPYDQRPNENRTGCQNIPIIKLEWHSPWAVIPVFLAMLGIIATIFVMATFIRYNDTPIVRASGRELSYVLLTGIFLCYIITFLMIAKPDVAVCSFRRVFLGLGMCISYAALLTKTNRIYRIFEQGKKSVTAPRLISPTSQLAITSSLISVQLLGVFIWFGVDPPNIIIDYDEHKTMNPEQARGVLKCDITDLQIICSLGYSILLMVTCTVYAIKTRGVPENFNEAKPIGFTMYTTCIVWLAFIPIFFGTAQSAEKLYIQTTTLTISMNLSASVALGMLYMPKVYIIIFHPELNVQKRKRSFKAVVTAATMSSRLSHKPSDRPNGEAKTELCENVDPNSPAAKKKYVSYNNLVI

[17] = molecular target: T1, Adenosine receptor A3 (Homo sapiens) (UniProt P0DMS8); experiment: Displacement of [125I]AB-MECA from recombinant human A3 receptor at 10 uM after 120 mins by scintillation counting method relative to control
T1 sequence (whole entry): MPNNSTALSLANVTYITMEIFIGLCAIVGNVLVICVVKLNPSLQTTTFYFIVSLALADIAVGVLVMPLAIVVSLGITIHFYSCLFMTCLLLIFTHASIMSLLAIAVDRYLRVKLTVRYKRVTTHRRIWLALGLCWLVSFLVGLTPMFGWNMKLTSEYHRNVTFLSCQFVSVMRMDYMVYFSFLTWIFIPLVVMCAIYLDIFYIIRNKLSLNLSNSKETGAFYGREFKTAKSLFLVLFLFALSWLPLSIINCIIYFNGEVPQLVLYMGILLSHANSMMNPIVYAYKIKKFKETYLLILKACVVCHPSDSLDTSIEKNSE

pEC50 [1]: 7.30 | CLint scaled at 1 µM [2]: 19 mL/min/kg | CLint scaled at 1 µM [3]: 34.2 mL/min/kg | fraction unbound at 4 h [4]: 0.005 | %max [5]: 76.8% | MRT [6]: 8.5 h | half-life [7]: 7.42 h | Cp [8]: 284 ng/mL | Drug uptake [9]: 107 ng/g | Papp A→B (P-gp): 2.9 ×10⁻⁶ cm/s | Activity [13]: inactive | Activity [14]: inactive | Activity [15]: inactive | Activity [16]: inactive | inhibition [17]: 76%
Compound: O=C(NC1CC(F)(F)C1)c1nsc2cc(Nc3n[nH]c4cccnc34)ccc12
concentration [10]: 1120 nM | concentration [11]: 252 nM | Kp [12]: 0.23

Reference: ChEMBL document CHEMBL4308847, “Discovery, Structure-Activity Relationship, and Biological Characterization of a Novel Series of 6-((1 H-Pyrazolo[4,3- b]pyridin-3-yl)amino)-benzo[ d]isothiazole-3-carboxamides as Positive Allosteric Modulators of the Metabotropic Glutamate Receptor 4 (mGlu4)” (J Med Chem, 2018)
